The values that follow come from ChEMBL document CHEMBL1137744, “Parallel synthesis, molecular modelling and further structure-activity relationship studies of new acylthiocarbamates as potent non-nucleoside HIV-1 reverse transcriptase inhibitors” (Eur J Med Chem, 2009).

Molecules are shown by their SMILES. Active and inactive are the calls of the source. The rule behind the calls is not given here.

Data set [1] deals with Human immunodeficiency virus 1. Description: Ratio of EC50 for HIV1 3B expressing reverse transcriptase Y181C mutant to EC50 for HIV1 3B. The format is functional. Put shortly:
(§1)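 MT-4 cells infected with HIV-1 carrying the Y181C RT mutation, alongside wild-type virus. EC50 is the concentration giving 50% protection from virus-induced cytopathogenicity, read by MTT. Values are means of three separate experiments run in triplicate. The ratio is EC50(Y181C)/EC50(wt).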

A short description of data set [2]: Cytotoxicity against human MT4 cells by MTT assay. The format is cell-based. Put shortly:
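Uninfected (mock-infected) MT-4 cells were exposed to compound and viability was read by MTT. CC50 is the concentration cutting viability by 50%. Values are means of three separate experiments, with triplicate samples varying by less than 10%.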
(In general: Tetrazolium assays rely on reduction of a dye to a coloured formazan, in cell work by metabolically active cells.)

Data set [3] has as its system Human immunodeficiency virus 1. The data set is described as follows: Antiviral activity against HIV1 3B infected in human MT4 cells assessed as inhibition of virus-induced cytopathogenicity by MTT assay. To be noted: Human immunodeficiency virus 1, 3B. The format is functional, organism-based. A digest of the protocol: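 MT-4 cells infected with HIV-1 and read by MTT viability. EC50 is the concentration giving 50% protection of cells from virus-induced cytopathogenicity. Values are means of three separate experiments, with variation among triplicate samples under 10%.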
On the technique in general: Protection from cytopathic effect is a common read-out in antiviral testing.

The subject of data set [4] is Human immunodeficiency virus 1. The data set is described as follows: Antiviral activity against HIV1 3B expressing reverse transcriptase K103N/Y181C double mutant infected in human MT4 cells assessed as inhibition of virus-induced cytopathogenicity by MTT assay. The class given is functional, organism-based.
Data set [5] is described as follows: Selectivity index, ratio of CC50 for human MT4 cells to EC50 for HIV1 3B. Conditions: read-out: Ratio CC50/EC50. The format is toxicity, cell-based. Put shortly:
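Computed as CC50/EC50. Both come from MTT readings in MT-4 cells: CC50 is 50% viability loss in mock-infected cells, and EC50 is 50% protection from HIV-1-induced cytopathogenicity. Each is the mean of three experiments.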

Data set [6] concerns Human immunodeficiency virus 1. The data set is described as follows: Antiviral activity against HIV1 3B expressing reverse transcriptase Y181C mutant infected in human MT4 cells assessed as inhibition of virus-induced cytopathogenicity by MTT assay. The format is functional, organism-based. To be noted: Human immunodeficiency virus 1, 3B. Put shortly:
as §1

The target of data set [7] is Human immunodeficiency virus type 1 reverse transcriptase (Human immunodeficiency virus 1, UniProt Q72547). Description: Inhibition of wild-type HIV1 reverse transcriptase.

For orientation: CC50 means the concentration at which the toxic effect on the cells reaches its halfway point. What is called EC50 is the concentration at which the effect is half-maximal. In the case of `O=C1c2ccccc2C(=O)N1CCOC(=S)N(C(=O)c1ccc([N+](=O)[O-])cc1)c1ccc(Cl)cc1`, the “Ratio EC50” value in data set [1] is reported as 433. In data set [2], the CC50 was greater than 100 µM. The EC50 turned out to be 0.06 µM in data set [3] and 26 µM in data set [6]. The result in data set [4] was inactive. Further, the selectivity ratio in data set [5] was greater than 1670.

As to `O=C1c2ccccc2C(=O)N1CCOC(=S)N(C(=O)c1ccc2ccccc2c1)c1ccc(Cl)cc1`, the “Ratio EC50” value in data set [1] was found to be 550. In addition, the CC50 in data set [2] was found to be 37 µM. Besides, the EC50 amounted to 0.02 µM in data set [3] and 11 µM in data set [6]. Further, in data set [4], the outcome was inactive. In data set [5], the selectivity ratio amounted to 1850.

As to `S=C(NCCc1ccccn1)Nc1ccc(Br)cn1` [TROVIRDINE], the “Ratio EC50” value in data set [1] is recorded as 60. In addition, the result in data set [4] was inactive. Further, in data set [5], the selectivity ratio was found to be 3000. In addition, the EC50 in data set [6] came out at 1.2 µM.

For `Cc1cc(C(=O)N(C(=S)OCCN2C(=O)c3ccccc3C2=O)c2ccc(Cl)cc2)ccc1Br`, in data set [1], the “Ratio EC50” value is 1557. For the same compound, the CC50 in data set [2] came to 18 µM. For the same compound, the concentration giving a half-maximal response (EC50) in data set [3] was 0.007 µM; in data set [6], 10.9 µM. Moreover, in data set [4], the result was inactive. The selectivity ratio in data set [5] stood at 2570.

In general, IC50 refers to the concentration that inhibits the measured activity by half. A lower IC50 goes with higher potency. For `O=C1c2ccccc2C(=O)N1CCOC(=S)N(C(=O)c1cccnc1Cl)c1ccc(Br)cc1`, in data set [1], the “Ratio EC50” value is 11. In addition, the CC50 in data set [2] was greater than 100 µM. Moreover, the values for the EC50 in data set [3] and in data set [6] were 0.2 µM and 2.3 µM, respectively. In data set [4], the outcome was inactive. This compound also showed an IC50 in data set [7] of 0.7 µM. In addition, the selectivity ratio in data set [5] was greater than 500.

With `O=C1c2ccccc2C(=O)N1CCOC(=S)N(C(=O)c1cccc(Cl)c1Cl)c1ccc(Cl)cc1`, the “Ratio EC50” value in data set [1] was found to be 42. Further, it took 54 µM to reach half-maximal cytotoxicity in data set [2] (CC50). The EC50 in data set [3] came to 0.1 µM; in data set [6] it was 4.2 µM. Besides, in data set [4], the result was inactive. In addition, the selectivity ratio in data set [5] came out at 540.

Turning to `O=C1c2ccccc2C(=O)N1CCOC(=S)N(C(=O)c1ccc(Cl)c([N+](=O)[O-])c1)c1ccc(Cl)cc1`, the “Ratio EC50” value in data set [1] is 450. The compound also yielded a CC50 in data set [2] of 48 µM. In addition, the EC50 in data set [3] was 0.02 µM; in data set [6], 9 µM. For the same compound, the result in data set [4] was inactive. In addition, the selectivity ratio in data set [5] amounted to 2400.

For the compound `Cc1ccc2c(c1)C(=O)N(CCOC(=S)N(C(=O)c1cccnc1Cl)c1ccc(Cl)cc1)C2=O`, in data set [1], the “Ratio EC50” value stood at 112. For the same compound, half-maximal cytotoxicity in data set [2] (CC50) was put at 49 µM. Besides, the concentration giving a half-maximal response (EC50) is 0.06 µM in data set [3] and 6.7 µM in data set [6]. Besides, the result in data set [4] was inactive. Further, in data set [5], the selectivity ratio is 817.

`Cc1ccc2c(c1)C(=O)N(CCOC(=S)N(C(=O)c1ccc(Cl)cc1)c1ccc([N+](=O)[O-])cc1)C2=O` registered a CC50 in data set [2] greater than 100 µM. Moreover, in data set [3], the EC50 was 0.04 µM. In data set [7], this compound gave an IC50 of 0.3 µM. For the same compound, the selectivity ratio in data set [5] was greater than 2500.

Turning to `Cc1cccc2c1C(=O)N(CCOC(=S)N(C(=O)c1cccc([N+](=O)[O-])c1)c1ccc(Cl)cc1)C2=O`, in data set [1], the “Ratio EC50” value is recorded as 140. The compound further showed a CC50 in data set [2] of 44 µM. The EC50 worked out at 0.03 µM in data set [3] and 4.2 µM in data set [6]. Moreover, the result in data set [4] was inactive. For the same compound, the selectivity ratio in data set [5] came out at 1470.

Consider `O=C1c2ccccc2C(=O)N1CCOC(=S)N(C(=O)c1ccc(F)cc1F)c1ccc(Cl)cc1`, for which the “Ratio EC50” value in data set [1] is given as 540. In data set [2], this compound showed a CC50 of 52 µM. The EC50 came to 0.01 µM in data set [3] and 5.4 µM in data set [6]. The result in data set [4] was inactive. Further, in data set [5], the selectivity ratio is 5200.

`CC(COC(=S)N(C(=O)c1cccc([N+](=O)[O-])c1)c1ccc(Cl)cc1)N1C(=O)c2ccccc2C1=O` (racemic): the “Ratio EC50” value in data set [1] is reported as 100. Further, the midpoint of cytotoxicity in data set [2], the CC50, lay at 77 µM. In addition, the values for the EC50 in data set [3] and in data set [6] were 0.05 µM and 5 µM, respectively. Besides, the outcome in data set [4] was inactive. Further, the selectivity ratio in data set [5] worked out at 1540.

In the case of `O=C1c2ccccc2C(=O)N1CCOC(=S)N(C(=O)c1ccc(F)c(F)c1)c1ccc(Cl)cc1`, in data set [1], the “Ratio EC50” value was found to be 7000. Besides, the CC50 in data set [2] was determined as 52 µM. Besides, the EC50 in data set [3] turned out to be 0.008 µM; in data set [6], 56 µM. Besides, the outcome in data set [4] was inactive. Further, in data set [5], the selectivity ratio came out at 6500.

Take `Cc1cc(C(=O)N(C(=S)OCCN2C(=O)c3ccccc3C2=O)c2ccc(Cl)cc2)c(C)o1`: the “Ratio EC50” value in data set [1] stood at 375. Half-maximal cytotoxicity in data set [2] (CC50) was put at 40 µM. Besides, the EC50 in data set [3] came out at 0.02 µM; in data set [6] it was 7.5 µM. The result in data set [4] was inactive. The selectivity ratio in data set [5] was determined as 2000.

Consider `O=C1c2ccccc2C(=O)N1CCOC(=S)N(C(=O)c1cccc(F)c1F)c1ccc(Cl)cc1`, for which the “Ratio EC50” value in data set [1] was found to be 750. This compound returned a CC50 in data set [2] of 58 µM. The EC50 in data set [3] is 0.008 µM; in data set [6], 6 µM. In addition, the result in data set [4] was inactive. In addition, in data set [5], the selectivity ratio was determined as 7250.

As for `O=C1c2ccccc2C(=O)N1CCOC(=S)N(C(=O)c1cc(F)ccc1F)c1ccc(Cl)cc1`, the “Ratio EC50” value in data set [1] amounted to 285. Besides, it took 54 µM to reach half-maximal cytotoxicity in data set [2] (CC50). The EC50 in data set [3] was 0.02 µM; in data set [6], 5.7 µM. Besides, in data set [4], the outcome was inactive. The selectivity ratio in data set [5] was 2700.

On to `O=C1c2ccccc2C(=O)N1CCOC(=S)N(C(=O)c1cc(Cl)cc(Cl)c1)c1ccc(Cl)cc1`, for which the “Ratio EC50” value in data set [1] is 1025. The CC50 in data set [2] amounted to 32 µM. Besides, the EC50 in data set [3] came to 0.008 µM; in data set [6], 8.2 µM. Moreover, the result in data set [4] was inactive. Further, the selectivity ratio in data set [5] was determined as 4000.

On to `Cc1cccc(C(=O)N(C(=S)OCCN2C(=O)c3ccccc3C2=O)c2ccc(Cl)cc2)c1`, for which the “Ratio EC50” value in data set [1] turned out to be 600. In data set [2], this compound displayed a CC50 of 58 µM. Besides, the EC50 in data set [3] is 0.01 µM; in data set [6], 6 µM. Also, the outcome in data set [4] was inactive. Moreover, the selectivity ratio in data set [5] worked out at 5800.

With `Cc1ccc(C(=O)N(C(=S)OCCN2C(=O)c3ccccc3C2=O)c2ccc(Cl)cc2)cc1`, the “Ratio EC50” value in data set [1] is 170. Also, the CC50 in data set [2] is greater than 100 µM. The concentration for a half-maximal effect (EC50) in data set [3] was 0.05 µM; in data set [6], 8.5 µM. The outcome in data set [4] was inactive. Besides, the selectivity ratio in data set [5] was greater than 2000.

The compound `O=C1c2ccccc2C(=O)N1CCOC(=S)N(C(=O)c1c(F)cccc1F)c1ccc(Cl)cc1` registered a CC50 in data set [2] of 39 µM. The EC50 in data set [3] came to 0.02 µM. Besides, the selectivity ratio in data set [5] was determined as 1950.

Take `O=C1Nc2ccc(Cl)cc2[C@@](C#CC2CC2)(C(F)(F)F)O1` [EFAVIRENZ]: the outcome in data set [4] was inactive. The EC50 in data set [6] was 0.01 µM.

The compound `COc1cccc(OC)c1C(=O)N(C(=S)OCCN1C(=O)c2ccccc2C1=O)c1ccc(C)cc1` registered a CC50 in data set [2] of 36 µM. In addition, the EC50 in data set [3] worked out at 22 µM. Further, the selectivity ratio in data set [5] was determined as 1.6.

Compound `O=C1c2ccccc2C(=O)N1CCOC(=S)N(C(=O)c1ccco1)c1ccc(Cl)c(Cl)c1` came in with a CC50 in data set [2] of 100 µM. In data set [3], the 50% effective concentration (EC50) amounted to 0.69 µM. Moreover, the selectivity ratio in data set [5] is 145.

`Cc1ccc(N(C(=O)c2cc(F)cc(F)c2)C(=S)OCCN2C(=O)c3ccccc3C2=O)cc1` returned a CC50 in data set [2] of 54 µM. The EC50 in data set [3] came to 0.05 µM. Besides, the selectivity ratio in data set [5] worked out at 1080.

Consider `O=C1c2ccccc2C(=O)N1CCOC(=S)N(C(=O)c1cc2ccccc2s1)c1ccc(Cl)cc1`, for which, in data set [1], the “Ratio EC50” value was 60. Also, the CC50 in data set [2] is 56 µM. The EC50 in data set [3] was 0.2 µM; in data set [6], 12 µM. The outcome in data set [4] was inactive. Also, the selectivity ratio in data set [5] is 280.
